# PubChem BioAssay AID1451 (NMMLSC, 2008)
# The list shows a part of the results. Activity calls are given as the source filed them.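 How the source made its calls: active means inhibition of pump activity above 50%; inactive means the rest.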
# Target: ATP-dependent translocase ABCB1 (Homo sapiens) (UniProt P08183)
# Assay: blockers of ABCB1-mediated dye efflux – cell-based, single point, ABCG2 counter-screen, confirmation (AID 1451);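 further: 0% = DMSO and 100% = nicardipine full pump inhibition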
# Conditions: CCRF-Adr cells, JC-1 efflux, flow cytometry; at 6.6 µM; stronger effect = higher value
# How it was run: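 material = ABCB1-expressing CCRF-Adr cells | amount = 3 million cells per mL final in well | reagent = JC-1 substrate | compound dosing = single test-compound dose, 6.6 µM final | timing = 10 min exposure, 25 °C | measured by = flow cytometry, 530 nm emission | control set = nicardipine as high control, DMSO as low control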
# Chain of ATP-dependent translocase ABCB1 (Homo sapiens) (P08183 whole entry, looked up): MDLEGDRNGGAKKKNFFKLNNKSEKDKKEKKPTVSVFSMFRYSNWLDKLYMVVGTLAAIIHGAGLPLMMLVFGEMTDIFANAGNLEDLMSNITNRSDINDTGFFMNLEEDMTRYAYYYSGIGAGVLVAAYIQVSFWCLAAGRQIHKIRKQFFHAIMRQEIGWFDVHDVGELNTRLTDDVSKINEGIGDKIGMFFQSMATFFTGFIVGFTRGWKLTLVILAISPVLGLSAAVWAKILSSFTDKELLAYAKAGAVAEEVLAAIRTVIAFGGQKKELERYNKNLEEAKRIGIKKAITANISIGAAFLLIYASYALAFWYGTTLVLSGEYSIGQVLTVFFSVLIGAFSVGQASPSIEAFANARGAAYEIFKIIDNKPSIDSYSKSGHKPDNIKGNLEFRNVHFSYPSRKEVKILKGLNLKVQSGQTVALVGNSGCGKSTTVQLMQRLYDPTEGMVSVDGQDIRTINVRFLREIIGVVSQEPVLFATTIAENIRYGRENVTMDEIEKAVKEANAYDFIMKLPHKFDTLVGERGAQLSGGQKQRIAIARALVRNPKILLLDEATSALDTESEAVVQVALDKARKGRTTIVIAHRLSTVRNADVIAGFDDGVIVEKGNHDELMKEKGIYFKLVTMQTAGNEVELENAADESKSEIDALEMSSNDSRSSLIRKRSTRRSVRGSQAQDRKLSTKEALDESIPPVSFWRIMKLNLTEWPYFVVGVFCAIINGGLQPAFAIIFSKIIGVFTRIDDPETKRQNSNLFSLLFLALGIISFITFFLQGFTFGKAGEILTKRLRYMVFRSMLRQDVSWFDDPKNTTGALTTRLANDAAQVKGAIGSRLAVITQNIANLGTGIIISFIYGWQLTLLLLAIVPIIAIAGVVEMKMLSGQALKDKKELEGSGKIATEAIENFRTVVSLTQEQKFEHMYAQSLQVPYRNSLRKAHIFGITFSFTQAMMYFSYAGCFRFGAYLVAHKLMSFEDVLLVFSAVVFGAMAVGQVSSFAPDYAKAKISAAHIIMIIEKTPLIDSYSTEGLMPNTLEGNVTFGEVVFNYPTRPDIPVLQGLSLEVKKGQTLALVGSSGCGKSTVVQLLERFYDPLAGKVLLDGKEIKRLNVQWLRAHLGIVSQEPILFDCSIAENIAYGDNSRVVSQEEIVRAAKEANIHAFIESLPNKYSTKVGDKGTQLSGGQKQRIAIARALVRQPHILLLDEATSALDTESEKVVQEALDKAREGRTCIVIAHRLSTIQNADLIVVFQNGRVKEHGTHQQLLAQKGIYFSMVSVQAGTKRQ
row,SMILES,inhibition
1,CCN1/C(=C/c2ccc3ccc(C)cc3[n+]2CC)Sc2ccccc21,-9.15% (inactive)
2,COc1ccc(-n2c(C)cc(C(=O)COC(=O)c3cc(OC)c(OC)cc3NC(=O)c3cccs3)c2C)cc1,3% (inactive)
3,COc1ccc(C)cc1NC(=O)C(Sc1ccccc1)c1ccccc1 (stereo not drawn),3.76% (inactive)
4,Cc1c(CCOC(=O)CC23CC4CC(CC(C)(C4)C2)C3)sc[n+]1Cc1ccc([N+](=O)[O-])cc1,0.26% (inactive)
5,CCOCC(=O)Nc1sc2c(c1C(=O)OCC)CCCC2,2.32% (inactive)
6,Cc1ccc(-n2c(SCC(=O)Nc3ncc(Cl)cc3Cl)nc3ccccc32)cc1,41.2% (inactive)
7,C/C(=N\Nc1ncc(Cl)cc1Cl)c1ccc(S(=O)(=O)NCc2ccco2)cc1,1.61% (inactive)
8,O=C(Cc1c[nH]c2ccccc12)N/N=C/c1cccc(F)c1,-0.99% (inactive)
9,C=CCn1c(SCCOc2ccc(OC)cc2)nnc1C(NC(=O)c1ccc(OC)cc1)C(C)C (stereo not drawn),23.6% (inactive)
10,Cc1cccc2cc(CN(Cc3cccs3)C(c3nnnn3C3CCCC3)C(C)C)c(=O)[nH]c12 (stereo not drawn),61.6% (active)
11,COc1cccc(NC(=O)c2ccc(Cn3cc([N+](=O)[O-])cn3)o2)c1,-0.63% (inactive)
12,Cc1ccc(OCC(O)CN2CCN(CC(O)COc3ccc(C)cc3Cl)CC2)c(Cl)c1 (stereo not drawn),17.1% (inactive)
13,CCOC(=O)c1sc(NC(=O)CSc2nnc(-c3ccco3)o2)c(C(=O)OCC)c1C,15.2% (inactive)
